Activity calls are given as the source filed them. The rule behind the calls is not given here.
How the values were obtained:
Rattus norvegicus = organism: Rattus norvegicus; assay: Selectivity for inhibition of delayed rectifier potassium current over inhibition of fast transient potassium current at potassium channel in Sprague-Dawley rat hippocampal neurons; assay type: tissue-based; settings: Hippocampus
[1] = Blockade of voltage-gated potassium channel assessed as inhibition of fast transient potassium current in Sprague-Dawley rat hippocampal neurons by whole cell voltage clamp method; assay type: tissue-based; settings: Hippocampus
Outline: (§1)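 CA1 pyramidal neurons were acutely dissociated from 5- to 9-day-old Sprague-Dawley rats (500 µm minislices, protease XXIII 3 mg/mL, 32 °C, 8 min). Whole-cell voltage clamp was run at 21-23 °C with KCl 140 mM pipettes and leak subtraction. Compound was applied externally by rapid solution changer across a concentration range. IA was read as peak amplitude and IK at 300 ms latency. IC50 came from concentration-response curve fitting.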

Hippocampus [2] = assay: Inhibition of fast transient potassium current in Sprague-Dawley rat hippocampal neurons at 100 uM by whole cell voltage clamp method; assay type: functional
Outline: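 In the primary screen, 100 µM compound was dissolved in external solution and delivered by rapid solution changer to dissociated CA1 pyramidal neurons from 5- to 9-day-old Sprague-Dawley rats. Whole-cell voltage clamp was run at 21-23 °C, with series resistance compensated 75-85% and online leak subtraction. Fast transient K+ current (IA) was measured as peak amplitude.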

[3] = Blockade of voltage-gated potassium channel assessed by inhibition of delayed rectifier potassium current in Sprague-Dawley rat hippocampal neurons by whole cell voltage clamp method; assay type: tissue-based; settings: Hippocampus; outline: as §1
Hippocampus [4] = assay: Inhibition of delayed rectifier potassium current in Sprague-Dawley rat hippocampal neurons at 300 uM; assay type: functional, tissue-based
Outline: (§2)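 IK was recorded by whole-cell voltage clamp (21-23 °C, 3-4 MΩ KCl-based pipettes) in dissociated CA1 pyramidal neurons from 5- to 9-day-old Sprague-Dawley rats. Compound was applied intracellularly at the stated concentration. IK amplitude was measured at 300 ms latency, normalized and followed over time after application. Values are mean ± SEM, n = 5.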

Hippocampus [5] = assay: Inhibition of delayed rectifier potassium current in Sprague-Dawley rat hippocampal neurons at 30 uM; assay type: functional, tissue-based; outline: as §2
Hippocampus [6] = assay: Inhibition of delayed rectifier potassium current in Sprague-Dawley rat hippocampal neurons at 1 mM; assay type: functional, tissue-based
Outline: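 CA1 pyramidal neurons acutely dissociated from 5- to 9-day-old Sprague-Dawley rats (protease XXIII 3 mg/mL, 32 °C, 8 min). Whole-cell voltage clamp at 21-23 °C, 3-4 MΩ electrodes with KCl pipet solution, 75-85% series-resistance compensation, online leak subtraction. Compound dissolved in external solution and delivered by rapid solution changer. IK amplitude read at 300 ms latency.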

Hippocampus [7] = assay: Inhibition of delayed rectifier potassium current in Sprague-Dawley rat hippocampal neurons at 100 uM; assay type: functional, tissue-based; outline: as §2
Hippocampus [8] = assay: Inhibition of delayed rectifier potassium current in Sprague-Dawley rat hippocampal neurons at 10 uM; assay type: functional, tissue-based; outline: as §2

SMILES	Ratio IC50 (Rattus norvegicus)	IC50 [1] [µM]	inhibition at 100 µM (Hippocampus [2]) [%]	IC50 [3] [µM]	Activity (Hippocampus [4])	Activity (Hippocampus [5])	Activity (Hippocampus [6])	Activity (Hippocampus [7])	Activity (Hippocampus [8])
Cc1nc(-c2cccnc2)nc(NCCN)c1Cl	2.9	244	9	83	inactive	–	–	–	–
NCCNS(=O)(=O)c1cccc2c(Cl)cccc12	6.9	124	27	18	–	inactive	–	–	–
COc1ccc2c(CCN)c[nH]c2c1	–	524	10	972	–	–	inactive	–	–
NC(COc1ccccc1)c1ccc2c(c1)OCCO2 (stereo not given)	11	737	20	67	–	–	–	inactive	–
Cc1ccc(S(=O)(=O)NCCOCCOCCOCCNS(=O)(=O)c2ccc(C)cc2)cc1	13.3	28	63	2.1	inactive	–	–	–	inactive
O=S(=O)(CCN1CCN(Cc2ccccc2)CC1)c1ccc(Cl)cc1	16.3	980	11	60	–	–	–	inactive	–
